Only some compounds are listed: those with a hit (about 1% of all), similar ones and a draw of the others.
Rad51 HR inh – Rad51 (human) homologous recombination inhibition | Q06609 | hRad51 DNA strand exchange, fluorescence dequenching | inhibition, % at 10 µM | 0.085% of 200,000 active;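 active = inhibition above 40% at the single screening dose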;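 note: 0% = DMSO control wells and 100% = blanks with heterologous ssDNA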
Target sequence (Q06609 whole entry, looked up): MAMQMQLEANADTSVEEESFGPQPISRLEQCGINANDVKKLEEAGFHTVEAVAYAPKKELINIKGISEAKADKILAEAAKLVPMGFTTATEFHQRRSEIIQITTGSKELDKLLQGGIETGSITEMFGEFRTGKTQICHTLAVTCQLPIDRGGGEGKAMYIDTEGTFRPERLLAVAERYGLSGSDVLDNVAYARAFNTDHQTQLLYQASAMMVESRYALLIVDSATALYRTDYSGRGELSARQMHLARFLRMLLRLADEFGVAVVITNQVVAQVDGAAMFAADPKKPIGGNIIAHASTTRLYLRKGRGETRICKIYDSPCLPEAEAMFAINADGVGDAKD
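Test system: preformed human Rad51 ssDNA filaments; also added: Donor/quencher-labelled 47-bp dsDNA substrate; doses: 10 µM final, single point; times: 37 °C 15-min filament assembly, 30-min compound preincubation, 15-min exchange; detection: FRET fluorescence dequenching, excitation 485 nm, emission 520 nm; read-out basis: Fluorescence-based percent inhibition, control- and blank-normalised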
PERK inhibitor – inhibitors of human PERK kinase; Q9NZJ5; 0.17% of 220,000 active; inhibition, % at 5.6 µM; CHO PERK-DD fusion, SEAP luminescence translation reporter; AID 1416;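 active = inhibition above the mean inhibition of all tested compounds plus 3 SD, set separately per screening campaign, cut at about 2.9% in these data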;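 note: PERK kinase domain activated by AP20187 dimerizer at 100 nM; 0% = DMSO with dimerizer and 100% = rapamycin at 8.4 µM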
TNF necrop inh – blocks TNF-alpha induced death of Jurkat FADD-/- cells. 0.068% of 220,000 active. AID 463075. activation (protection from cell death), % at 10 µM. Jurkat FADD-/- TNF necroptosis rescue, ATP luminescence, 24 h; 0 = TNF only, 100 = no-TNF cells;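 active = activation, meaning protection from cell death, of at least 50% relative to plate controls; inactive = activation below 50%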;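 note: necroptosis triggered by 40 ng/mL TNF-alpha added together with compound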
HMGR II inh – inhibitors of class II HMG-CoA reductase from Enterococcus faecalis; AID 1066; 0.41% of 190,000 active; inhibition, % at 10 µM; purified E. faecalis HMGR, NADPH absorbance 340 nm kinetic;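 active = inhibition above a set limit, the median over all tested compounds plus 3 SD, cut at about 9.5% in these data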;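 note: enzyme runs in reverse so mevalonate oxidation gives rising NADPH absorbance; 0% = complete reaction with DMSO and 100% = background rate lacking mevalonate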
zVAD death inh – L929 zVAD cell death inhibition | L929 zVAD necroptosis rescue, ATP luminescence, 24 h; with zVAD 60 µM | viability rescue, % at 10 µM | 0.38% of 220,000 active | AID 1377;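 active = activation, scaled between plate controls, above about 75%, limit read from the data; inactive = activation under that limit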;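 note: 0% = zVAD with DMSO and 100% = DMSO alone without zVAD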
An asterisk follows results filed as active.

Results for Cc1cc([N+](=O)[O-])nn1CC(=O)Nc1ccc(F)cc1 ?
Rad51 HR inh: 7; PERK inhibitor: -1; TNF necrop inh: 0; HMGR II inh: 11*; zVAD death inh: 2

Results for CC(C)CC(N=Cc1c(O)c2ccccc2oc1=O)C(=O)O (centres undefined) ?
Rad51 HR inh: -9; PERK inhibitor: 1; TNF necrop inh: -5; HMGR II inh: 2; zVAD death inh: 2

How did Cc1ccc(N(CC(=O)N2CCOCC2)S(=O)(=O)c2ccccc2)cc1 do in these assays?
Rad51 HR inh: -5; PERK inhibitor: 0; TNF necrop inh: -1; HMGR II inh: 12*; zVAD death inh: 0

How did O=C(NCC(=O)N(Cc1cccs1)C(C(=O)NC1CCCC1)c1ccncc1)c1ccco1 (centres undefined) do in these assays?
Rad51 HR inh: -5; PERK inhibitor: 0; TNF necrop inh: -1; HMGR II inh: 33*; zVAD death inh: 0

How did O=C(OCCOc1ccccc1)c1n[nH]c2ccccc12 do in these assays?
Rad51 HR inh: 16; PERK inhibitor: 1; TNF necrop inh: 1; zVAD death inh: 1

Results for CCCCC[C@H](O)/C=C/[C@@H]1[C@@H](C/C=C\CCCC(=O)O)[C@H]2CO[C@@H]1C2 ?
Rad51 HR inh: -4; PERK inhibitor: 0; TNF necrop inh: -1; HMGR II inh: 11*; zVAD death inh: 17

What do the screens show for `COc1cccc(NC(=S)/C(=C(\[O-])c2ccc(OC(F)F)cc2)[n+]2ccccc2)c1`?
Rad51 HR inh: -1; PERK inhibitor: 1; TNF necrop inh: -1; HMGR II inh: 11*; zVAD death inh: 0

Results for COC(c1ccccc1)c1nnc(CCC(=O)NCCC(C)C)o1 (centres undefined) ?
Rad51 HR inh: 9; PERK inhibitor: 0; TNF necrop inh: 0; HMGR II inh: 16*; zVAD death inh: 1

Results for COc1ccc(NC(=O)c2ccccc2SC)cc1 ?
Rad51 HR inh: -3; PERK inhibitor: 1; TNF necrop inh: 0; HMGR II inh: 9.6*; zVAD death inh: 1

How did COC(=O)c1cc2n(n1)CCN(Cc1ccccc1Cl)C2=O do in these assays?
PERK inhibitor: -1; TNF necrop inh: -2; HMGR II inh: 2; zVAD death inh: 0

What do the screens show for `O=C(CSc1nnc(-c2ccc(Br)cc2)o1)N1CCN(C(=O)c2ccco2)CC1`?
Rad51 HR inh: 2; PERK inhibitor: -1; TNF necrop inh: 0; HMGR II inh: -1; zVAD death inh: 6

How did CC1(C)CNC(=O)c2sc(NC(=O)c3ccccc3)nc2C1 do in these assays?
Rad51 HR inh: 2; PERK inhibitor: 0; TNF necrop inh: -1; HMGR II inh: 14*; zVAD death inh: 3

How did Cc1ccc(S(=O)(=O)NCCCN2CCOCC2)cc1C do in these assays?
Rad51 HR inh: 10; PERK inhibitor: 1; TNF necrop inh: 0; HMGR II inh: 0; zVAD death inh: -1

Results for COc1ccc(C2(CNS(=O)(=O)c3ccccc3)CCOCC2)cc1 ?
Rad51 HR inh: -9; PERK inhibitor: -1; TNF necrop inh: 1; HMGR II inh: 0; zVAD death inh: 1

What do the screens show for `O=C(Nc1ccc(N2CCCC2)c(Cl)c1)c1ccc2c(c1)OCCO2`?
Rad51 HR inh: 12; PERK inhibitor: 1; TNF necrop inh: -5; HMGR II inh: 9.6*; zVAD death inh: 1

What do the screens show for `CCCCOc1ccc(/C=C/C(=O)NC2=Nc3ccccc3NC(C)=C2C(=O)OCC)cc1OC`?
Rad51 HR inh: -1; PERK inhibitor: 0; TNF necrop inh: 2; HMGR II inh: 0; zVAD death inh: 5

What do the screens show for `O=C1CC(N2CCOCC2)C(=O)N1CCN1C(=O)CC(N2CCOCC2)C1=O` (centres undefined)?
Rad51 HR inh: 1; PERK inhibitor: 1; TNF necrop inh: 1; HMGR II inh: -2; zVAD death inh: 0

Results for O=C(CCC(=O)N1CCN(c2ccccc2)CC1)Nc1nnc(C2CCCCC2)s1 ?
PERK inhibitor: 0; TNF necrop inh: 2; zVAD death inh: 0

How did Cc1ccc(C(=O)/C=C/c2cn(CC(O)CN3CCOCC3)c3ccccc23)cc1 (centres undefined) do in these assays?
Rad51 HR inh: -55; PERK inhibitor: 0; TNF necrop inh: 4; HMGR II inh: -3; zVAD death inh: 77*

Results for CN1C[C@@H]2C(c3ccc(C(F)(F)F)cc3)C3(c4cccnc4)CC2(C3)[C@H]1c1ccccc1 (some centres undefined) ?
Rad51 HR inh: -3; TNF necrop inh: -2; zVAD death inh: 0

Results for COCCNC(=O)C1CC(=O)N(c2ccc(OC)cc2)C1c1ccc(OC)cc1 (centres undefined) ?
Rad51 HR inh: -2; PERK inhibitor: 1; TNF necrop inh: 0; HMGR II inh: 0; zVAD death inh: 2

Results for CC12CCC(C(=O)Nc3nc4ccccc4s3)(OC1=O)C2(C)C (centres undefined) ?
Rad51 HR inh: 7; PERK inhibitor: 0; TNF necrop inh: 1; HMGR II inh: -2; zVAD death inh: 5

Results for CCN(CC)CCOc1nc(C)nc2c1oc1ccccc12 ?
Rad51 HR inh: -2; PERK inhibitor: 0; TNF necrop inh: 0; HMGR II inh: 14*; zVAD death inh: 0

Results for CCCCCNC(=O)CSC1=N/C(=C\c2ccc(Cl)c(Cl)c2)C(=O)N1CC ?
Rad51 HR inh: 0; PERK inhibitor: 3.0*; TNF necrop inh: 0; HMGR II inh: 0; zVAD death inh: 0

How did O=C(O)c1cccc(-n2cccc2/C=C/[N+](=O)[O-])c1 do in these assays?
PERK inhibitor: 3.2*; TNF necrop inh: 1; zVAD death inh: 1

What do the screens show for `COc1ccc(OC)c(Cc2nnc(CCC(=O)NCc3ccc(C)s3)o2)c1`?
Rad51 HR inh: -1; PERK inhibitor: 3.3*; TNF necrop inh: 1; HMGR II inh: -5; zVAD death inh: 4

What do the screens show for `Cc1ccc2nsnc2c1N`?
Rad51 HR inh: -4; PERK inhibitor: 2; TNF necrop inh: 1; HMGR II inh: 18*; zVAD death inh: 11

Results for COC(=O)C1(C)Cc2cc(OC(C)=O)c(OC(C)=O)cc2N1 (centres undefined) ?
Rad51 HR inh: 12; PERK inhibitor: 2; TNF necrop inh: -15; zVAD death inh: 0

How did CCCCC1=CC2=CC(=O)C(C)(OC(=O)c3ccco3)C(=O)C2=CO1 (centres undefined) do in these assays?
Rad51 HR inh: -1

What do the screens show for `COC(=O)c1ccc(C(=O)OC)c(NC(=O)CSCC(=O)O)c1`?
Rad51 HR inh: 8; PERK inhibitor: 3.1*; TNF necrop inh: 2; zVAD death inh: 1
